Assay results: ChEMBL document CHEMBL3739379, “Anti-Candida activity and cytotoxicity of a large library of new N-substituted-1,3-thiazolidin-4-one derivatives” (Eur J Med Chem, 2016)
In brackets after ≈: the same amount, converted by molar mass.

What was measured:
Type in all cases: functional
Pichia kudriavzevii = test: Antifungal activity against Candida krusei clinical isolate after 24 hrs by sabouraud dextrose broth based microdilution method
Procedure, shortened: (§1)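 Clinical isolates identified by conventional methods and subcultured for purity. Broth microdilution per NCCLS in Sabouraud dextrose broth; compounds dissolved in DMSO and serially diluted; inoculum 10^3/mL. Controls: fungi without compound, medium only. Incubated 24 h at 37 °C. MIC is the lowest concentration with complete growth inhibition by unaided eye. Values are geometric means over isolates per species.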

Proteus mirabilis = test: Antibacterial activity against Proteus mirabilis after 18 to 22 hrs by broth microdilution method
Procedure, shortened: (§2)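 Broth microdilution per NCCLS in Mueller-Hinton II broth; isolates subcultured for purity. Compounds dissolved in DMSO, serial dilutions 256 to 0.5 µg/mL; inoculum 10^5/mL. Controls: organism without compound, medium only. Incubation 18 to 22 h at 35 °C. MIC is the lowest concentration giving complete growth inhibition, read by unaided eye.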

Escherichia coli = test: Antibacterial activity against Escherichia coli at after 18 to 22 hrs by broth microdilution method; procedure, shortened: as §2
Staphylococcus aureus = test: Antibacterial activity against Staphylococcus aureus after 18 to 22 hrs by broth microdilution method; procedure, shortened: as §2
Enterobacter sp. = test: Antibacterial activity against Enterobacter sp. after 18 to 22 hrs by broth microdilution method; procedure, shortened: as §2
Candida albicans = test: Antifungal activity against Candida albicans clinical isolate after 24 hrs by sabouraud dextrose broth based microdilution method; procedure, shortened: as §1
Candida tropicalis = test: Antifungal activity against Candida tropicalis clinical isolate after 24 hrs by sabouraud dextrose broth based microdilution method; procedure, shortened: as §1
Nakaseomyces glabratus = test: Antifungal activity against Candida glabrata clinical isolate after 24 hrs by sabouraud dextrose broth based microdilution method; procedure, shortened: as §1
Klebsiella oxytoca = test: Antibacterial activity against Klebsiella oxytoca after 18 to 22 hrs by broth microdilution method; procedure, shortened: as §2
Enterococcus faecalis = test: Antibacterial activity against […] faecalis after 18 to 22 hrs by broth microdilution method; procedure, shortened: as §2
[1] = test system: Staphylococcus haemolyticus; test: Antibacterial activity against Staphylococcus haemolyticus after 18 to 22 hrs by broth microdilution method; procedure, shortened: as §2
[Candida] sake = Antifungal activity against Candida sake clinical isolate after 24 hrs by sabouraud dextrose broth based microdilution method; details: Fermentozyma sake; procedure, shortened: as §1
Candida parapsilosis = test: Antifungal activity against Candida parapsilosis clinical isolate after 24 hrs by sabouraud dextrose broth based microdilution method; details: Lodderomyces parapsilosis; procedure, shortened: as §1
Staphylococcus warneri = test: Antibacterial activity against Staphylococcus warneri after 18 to 22 hrs by broth microdilution method; procedure, shortened: as §2

| SMILES | MIC (Pichia kudriavzevii) | MIC (Proteus mirabilis) | MIC (Escherichia coli) | MIC (Staphylococcus aureus) | MIC (Enterobacter sp.) | MIC (Candida albicans) | MIC (Candida tropicalis) | MIC (Nakaseomyces glabratus) | MIC (Klebsiella oxytoca) | MIC (Enterococcus faecalis) | MIC [1] | MIC ([Candida] sake) | MIC (Candida parapsilosis) | MIC (Staphylococcus warneri) |
| --- | --- | --- | --- | --- | --- | --- | --- | --- | --- | --- | --- | --- | --- | --- |
| C/C(=N\N=C1/SCC(=O)N1CN1C(=O)c2ccccc2C1=O)C1CCCCC1 | 16 µg/mL (≈ 40.2 µM) | > 256 µg/mL | > 256 µg/mL | > 256 µg/mL | > 256 µg/mL | 256 µg/mL (≈ 642 µM) | 256 µg/mL (≈ 642 µM) | 16 µg/mL (≈ 40.2 µM) | > 256 µg/mL | > 256 µg/mL | > 256 µg/mL | 16 µg/mL (≈ 40.2 µM) | 16 µg/mL (≈ 40.2 µM) | > 256 µg/mL |
| CC1CCC/C1=N\N=C1/SCC(=O)N1CN1C(=O)c2ccccc2C1=O (stereo not given) | 2 µg/mL (≈ 5.4 µM) | > 256 µg/mL | > 256 µg/mL | > 256 µg/mL | > 256 µg/mL | 16 µg/mL (≈ 43.2 µM) | 4 µg/mL (≈ 10.8 µM) | 32 µg/mL (≈ 86.4 µM) | > 256 µg/mL | > 256 µg/mL | > 256 µg/mL | 8 µg/mL (≈ 21.6 µM) | 8 µg/mL (≈ 21.6 µM) | > 256 µg/mL |
| C/C(=N\N=C1/SCC(=O)N1CN1C(=O)c2ccccc2C1=O)c1ccccc1 | 8 µg/mL (≈ 20.4 µM) | > 256 µg/mL | > 256 µg/mL | > 256 µg/mL | > 256 µg/mL | 2 µg/mL (≈ 5.1 µM) | 8 µg/mL (≈ 20.4 µM) | 8 µg/mL (≈ 20.4 µM) | > 256 µg/mL | > 256 µg/mL | > 256 µg/mL | 8 µg/mL (≈ 20.4 µM) | 8 µg/mL (≈ 20.4 µM) | > 256 µg/mL |
| CCCCCC/C(C)=N/N=C1\SCC(=O)N1CN1C(=O)c2ccccc2C1=O | 8 µg/mL (≈ 20 µM) | > 256 µg/mL | > 256 µg/mL | > 256 µg/mL | > 256 µg/mL | 2 µg/mL (≈ 4.99 µM) | 16 µg/mL (≈ 39.9 µM) | 16 µg/mL (≈ 39.9 µM) | > 256 µg/mL | > 256 µg/mL | > 256 µg/mL | 16 µg/mL (≈ 39.9 µM) | 16 µg/mL (≈ 39.9 µM) | > 256 µg/mL |
| O=C1c2ccccc2C(=O)N1CN1C(=O)CS/C1=N\N=C1CCCCCC1 | 16 µg/mL (≈ 41.6 µM) | > 256 µg/mL | > 256 µg/mL | > 256 µg/mL | > 256 µg/mL | 4 µg/mL (≈ 10.4 µM) | 32 µg/mL (≈ 83.2 µM) | 16 µg/mL (≈ 41.6 µM) | > 256 µg/mL | > 256 µg/mL | > 256 µg/mL | 16 µg/mL (≈ 41.6 µM) | 4 µg/mL (≈ 10.4 µM) | > 256 µg/mL |
| CCCC/C(CC)=N/N=C1\SCC(=O)N1CN1C(=O)c2ccccc2C1=O | 32 µg/mL (≈ 82.8 µM) | > 256 µg/mL | > 256 µg/mL | > 256 µg/mL | > 256 µg/mL | 4 µg/mL (≈ 10.3 µM) | 2 µg/mL (≈ 5.17 µM) | 16 µg/mL (≈ 41.4 µM) | > 256 µg/mL | > 256 µg/mL | > 256 µg/mL | 2 µg/mL (≈ 5.17 µM) | 8 µg/mL (≈ 20.7 µM) | > 256 µg/mL |
| C/C(=N\N=C1/SCC(=O)N1CN1C(=O)c2ccccc2C1=O)c1ccco1 | 256 µg/mL (≈ 669 µM) | > 256 µg/mL | > 256 µg/mL | > 256 µg/mL | > 256 µg/mL | 256 µg/mL (≈ 669 µM) | 128 µg/mL (≈ 335 µM) | 16 µg/mL (≈ 41.8 µM) | > 256 µg/mL | > 256 µg/mL | > 256 µg/mL | 256 µg/mL (≈ 669 µM) | 256 µg/mL (≈ 669 µM) | > 256 µg/mL |
| O=C1c2ccccc2C(=O)N1CN1C(=O)CS/C1=N\N=C1CCCCC1 | 16 µg/mL (≈ 43.2 µM) | > 256 µg/mL | > 256 µg/mL | > 256 µg/mL | > 256 µg/mL | 8 µg/mL (≈ 21.6 µM) | 8 µg/mL (≈ 21.6 µM) | 16 µg/mL (≈ 43.2 µM) | > 256 µg/mL | > 256 µg/mL | > 256 µg/mL | 32 µg/mL (≈ 86.4 µM) | 8 µg/mL (≈ 21.6 µM) | > 256 µg/mL |
| O=C1c2ccccc2C(=O)N1CN1C(=O)CS/C1=N\N=C1CCCCCCC1 | 4 µg/mL (≈ 10 µM) | > 256 µg/mL | > 256 µg/mL | > 256 µg/mL | > 256 µg/mL | 4 µg/mL (≈ 10 µM) | 8 µg/mL (≈ 20.1 µM) | 32 µg/mL (≈ 80.3 µM) | > 256 µg/mL | > 256 µg/mL | > 256 µg/mL | 4 µg/mL (≈ 10 µM) | 4 µg/mL (≈ 10 µM) | > 256 µg/mL |
| O=C1c2ccccc2C(=O)N1CN1C(=O)CS/C1=N\N=C\c1ccco1 | 4 µg/mL (≈ 10.9 µM) | > 256 µg/mL | > 256 µg/mL | > 256 µg/mL | > 256 µg/mL | 2 µg/mL (≈ 5.43 µM) | 8 µg/mL (≈ 21.7 µM) | 8 µg/mL (≈ 21.7 µM) | > 256 µg/mL | > 256 µg/mL | > 256 µg/mL | 2 µg/mL (≈ 5.43 µM) | 2 µg/mL (≈ 5.43 µM) | > 256 µg/mL |
| C/C(=N\N=C1/SCC(=O)N1CN1C(=O)c2ccccc2C1=O)c1cccs1 | 4 µg/mL (≈ 10 µM) | > 256 µg/mL | > 256 µg/mL | > 256 µg/mL | > 256 µg/mL | 4 µg/mL (≈ 10 µM) | 2 µg/mL (≈ 5.02 µM) | 32 µg/mL (≈ 80.3 µM) | > 256 µg/mL | > 256 µg/mL | > 256 µg/mL | 8 µg/mL (≈ 20.1 µM) | 4 µg/mL (≈ 10 µM) | > 256 µg/mL |
| CC1CCC(=N/N=C2\SCC(=O)N2CN2C(=O)c3ccccc3C2=O)CC1 (stereo not given) | 8 µg/mL (≈ 20.8 µM) | > 256 µg/mL | > 256 µg/mL | > 256 µg/mL | > 256 µg/mL | 2 µg/mL (≈ 5.2 µM) | 8 µg/mL (≈ 20.8 µM) | 32 µg/mL (≈ 83.2 µM) | > 256 µg/mL | > 256 µg/mL | > 256 µg/mL | 4 µg/mL (≈ 10.4 µM) | 8 µg/mL (≈ 20.8 µM) | > 256 µg/mL |
| O=C1c2ccccc2C(=O)N1CN1C(=O)CS/C1=N\N=C1CCCC1 | 16 µg/mL (≈ 44.9 µM) | > 256 µg/mL | > 256 µg/mL | > 256 µg/mL | > 256 µg/mL | 2 µg/mL (≈ 5.61 µM) | 8 µg/mL (≈ 22.4 µM) | 16 µg/mL (≈ 44.9 µM) | > 256 µg/mL | > 256 µg/mL | > 256 µg/mL | 256 µg/mL (≈ 718 µM) | 64 µg/mL (≈ 180 µM) | > 256 µg/mL |
| CC1CCCC/C1=N\N=C1/SCC(=O)N1CN1C(=O)c2ccccc2C1=O (stereo not given) | 16 µg/mL (≈ 41.6 µM) | > 256 µg/mL | > 256 µg/mL | > 256 µg/mL | > 256 µg/mL | 4 µg/mL (≈ 10.4 µM) | 2 µg/mL (≈ 5.2 µM) | 8 µg/mL (≈ 20.8 µM) | > 256 µg/mL | > 256 µg/mL | > 256 µg/mL | 2 µg/mL (≈ 5.2 µM) | 16 µg/mL (≈ 41.6 µM) | > 256 µg/mL |
| CC1CC/C(=N\N=C2/SCC(=O)N2CN2C(=O)c3ccccc3C2=O)C1 (stereo not given) | 16 µg/mL (≈ 43.2 µM) | > 256 µg/mL | > 256 µg/mL | > 256 µg/mL | > 256 µg/mL | 2 µg/mL (≈ 5.4 µM) | 8 µg/mL (≈ 21.6 µM) | 32 µg/mL (≈ 86.4 µM) | > 256 µg/mL | > 256 µg/mL | > 256 µg/mL | 16 µg/mL (≈ 43.2 µM) | 8 µg/mL (≈ 21.6 µM) | > 256 µg/mL |
